# Screens (PubChem BioAssay)
# Tb MetRS inh: blocks T. brucei methionyl-tRNA synthetase activity. purified T. brucei MetRS, ATP depletion, Kinase-Glo luminescence. inhibition, % at 11.9 µM. 360,000 compounds, 0.4% hits. AID 624268;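 active = inhibition above a per-plate cutoff of the control wells' mean inhibition plus 3 SD, cut at about 5.5% in these data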;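 also: 0% = DMSO wells median and 100% = median of wells with control inhibitor compound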
#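 Test system – parasite MetRS enzyme · Reagent – substrates ATP, L-methionine and bulk Escherichia coli tRNA · Doses – 11.9 µM compound single dose, 0.9% DMSO · Times – 15 min enzyme-compound preincubation, 2 h reaction, 10 min detection, 25 °C · Signal – Kinase-Glo luminescence, ATP depletion format · Controls – DMSO-only wells as low control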
# NPR2 activator: GC-B (human) receptor activation. HEK293-GC-B cells, CNP EC30, cGMP TR-FRET; 0% at EC30 CNP, 100% saturating CNP. activation, % at 10 µM. 370,000 compounds, 0.11% hits. AID 1920062;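 active = activation at 10 µM reaching about 35% in either raw or pattern-adjusted values, limit read from the data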
# Target sequence (P20594 whole entry, looked up): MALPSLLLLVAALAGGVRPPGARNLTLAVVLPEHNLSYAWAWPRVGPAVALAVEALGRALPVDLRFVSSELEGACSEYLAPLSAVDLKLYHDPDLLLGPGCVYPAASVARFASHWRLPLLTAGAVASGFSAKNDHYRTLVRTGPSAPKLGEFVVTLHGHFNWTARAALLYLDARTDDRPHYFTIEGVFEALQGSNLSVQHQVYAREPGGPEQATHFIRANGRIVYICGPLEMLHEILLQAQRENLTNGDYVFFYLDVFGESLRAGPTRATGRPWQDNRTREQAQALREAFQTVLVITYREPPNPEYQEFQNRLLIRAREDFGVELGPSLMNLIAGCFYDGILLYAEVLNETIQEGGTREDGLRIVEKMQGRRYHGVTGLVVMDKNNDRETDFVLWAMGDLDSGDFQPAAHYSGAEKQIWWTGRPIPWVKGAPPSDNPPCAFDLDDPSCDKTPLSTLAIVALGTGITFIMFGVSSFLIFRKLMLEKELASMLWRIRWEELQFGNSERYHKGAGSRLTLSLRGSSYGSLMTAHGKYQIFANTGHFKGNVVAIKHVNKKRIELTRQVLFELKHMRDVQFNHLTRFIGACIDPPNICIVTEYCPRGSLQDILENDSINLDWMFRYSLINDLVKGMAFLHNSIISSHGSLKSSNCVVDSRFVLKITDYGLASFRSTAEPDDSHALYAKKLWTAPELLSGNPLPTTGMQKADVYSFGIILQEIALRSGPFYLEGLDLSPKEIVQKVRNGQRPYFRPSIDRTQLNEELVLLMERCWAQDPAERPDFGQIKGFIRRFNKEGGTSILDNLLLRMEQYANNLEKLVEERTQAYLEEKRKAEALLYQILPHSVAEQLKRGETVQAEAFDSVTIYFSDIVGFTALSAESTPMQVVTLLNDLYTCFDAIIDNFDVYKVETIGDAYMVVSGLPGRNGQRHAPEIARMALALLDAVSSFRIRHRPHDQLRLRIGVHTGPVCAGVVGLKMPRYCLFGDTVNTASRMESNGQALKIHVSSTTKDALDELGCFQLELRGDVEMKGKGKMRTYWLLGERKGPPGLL
# SKN-1 inh: blocks SKN-1 activity in C. elegans. AID 624304. 360,000 compounds, 0.49% hits. inhibition, % at 21.8 µM. C. elegans VP596 Pgst-4::GFP/RFP ratio, acrylamide-induced, 24 h;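 active = interference check ratio from 0.5 to 1.5 plus GFP to RFP signal ratio inhibition reaching or exceeding a fixed threshold, cut at about 30% in these data, passing the limit was not always enough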
# A1 inh: inhibitors of the anti-apoptotic protein A1, read as caspase activation. MEF A1-2A-BIM cells, Caspase-Glo 3/7 luminescence, 3 h; percent of clofoctol response, vehicle zero. caspase activation, % (no concentration beside the values). 330,000 compounds, 0.066% hits;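 active = over half of replicate activation scores above 10%, or exactly half above 10 with the replicate mean above 10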
# GC-A act: GC-A (human) enzyme activation; P16066; HEK293 GC-A cells, cGMP TR-FRET, EC30 ANP; 0% at EC30 ANP, 100% saturating ANP; activation, % at 10 µM; 370,000 compounds, 0.14% hits; in the data active = activation above about 40%
# MT1-MMP act inh: inhibitors of human MT1-MMP activation; HT1080 RFP-PRO-GFP cells, GFP/RFP ratio fluorescence, overnight; percent of plate control window, DMSO zero; 360,000 compounds, 0.061% hits; AID 651647; GFP/RFP ratio change, % at 20 µM;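 active = GFP/RFP ratio change of at least 30% with cell ATP level not reduced by more than half and red fluorescence within 50% of control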
#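 Material: RFP-PRO-GFP reporter HT1080 cells. Dosing: single-point 20 µM compound, 1% DMSO. Controls: DMSO and RFP-L50D-GFP cell wells. Timing: cells overnight before dosing, compound overnight, 37 °C, 5% CO2. Measure: GFP/RFP fluorescence ratio.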
# Tb MetRS conf: Trypanosoma brucei MetRS inhibition confirmed. T. brucei MetRS enzyme, luminescence (ATP depletion). AID 624412. shares compounds with Tb MetRS inh. 1,400 compounds, 93% hits. inhibition, % at 11.9 µM; in the data active = inhibition above about 7%
# Jurkat cytotox: kills Jurkat cells in T. brucei MetRS counterscreen; shares compounds with Tb MetRS inh; Jurkat cells viability, ATP luminescence; inhibition, % at 8.3 µM; 1,400 compounds, 12% hits; AID 624413; in the data active = inhibition above about 15%;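 also: 0% = vehicle and 100% = reference inhibitor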
# Tb MetRS inh FP: T. brucei MetRS inhibition, orthogonal assay; 1,400 compounds, 44% hits; AID 651607; inhibition, % at 11.9 µM; shares compounds with Tb MetRS inh; purified T. brucei MetRS, fluorescence polarization; in the data active = inhibition above about 17%;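 also: 0% = vehicle wells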
# * = called active by the depositor; x = no result shown. An excerpt weighted towards active compounds, which were near 1.1% of everything screened.
SMILES,Tb MetRS inh,NPR2 activator,SKN-1 inh,A1 inh,GC-A act,MT1-MMP act inh,Tb MetRS conf,Jurkat cytotox,Tb MetRS inh FP
CCOc1ccccc1NS(=O)(=O)c1c(C)[nH]c(C)c1C(=O)N1CCCCC1,34.8*,-7.4,2.3,0.0,-3.3,0.7,56.6*,-5.2,27.4*
COc1ccccc1-c1cnc(C(O)c2cc(Cl)cc(Cl)c2)[nH]1 (stereo not drawn),66.6*,-4.5,5.8,x,-7.8,10.8,87.7*,2.8,69.4*
O=C(NCCc1c[nH]c2ccccc12)OCc1cn(Cc2cccc(F)c2)nn1,x,1.3,x,x,1.9,x,x,x,x
O=C(CNC(=O)c1cccc(Br)c1)N/N=C/c1ccc[nH]1,20.1*,-1.4,13.2,1.6,0.4,-23.9,53.4*,14.6,24.4*
CN(C)c1ccc(C=C2SC(=S)N(Cc3ccco3)C2=O)cc1,0.0,-3.5,16.2,x,0.6,-18.5,x,x,x
O=C(CN1CCN(c2ccccc2F)CC1)c1c[nH]c2ccc(F)cc12,10.7*,-11.8,-33.5,1.1,1.3,21.9,17.4*,-10.3,2.3
Cc1n[nH]c(C)c1S(=O)(=O)NCCc1ccccc1,x,9.8,x,x,1.7,x,x,x,x
COc1ccc(CN(C(=O)c2ccc(-c3ccccc3)[nH]2)C(C(=O)NC(C)(C)C)c2ccncc2)cc1 (stereo not drawn),76.2*,-3.7,12.2,0.0,-7.7,-47.7,33.5*,7.7,15.9
CSc1ccc(C=Nn2c(-c3cc(C)[nH]n3)n[nH]c2=S)cc1,x,-2.0,x,x,-0.4,x,x,x,x
COC(=O)C[C@H]1CC[C@@H]2[C@@H](COc3ccc(NS(=O)(=O)c4ccccc4Cl)cc3C(=O)N2C)O1,x,-3.9,x,x,1.8,x,x,x,x
O=[N+]([O-])c1ccc(OCCCN2CCC(C(O)(c3ccccc3)c3ccccc3)CC2)c(Cl)c1,x,-5.8,x,x,-16.6,x,x,x,x
COc1ccc(CCCNC(=O)C2(C)Cc3c(-c4cccc(C(N)=O)c4)ccnc3O2)cc1 (stereo not drawn),6.6*,-10.6,9.5,x,-11.3,-0.5,4.9,49.2*,0.8
Cc1cc2nc(/C(C#N)=C\c3ccc(-c4ccccc4C(=O)O)o3)[nH]c2cc1C,-0.6,1.5,-6.9,-0.8,-4.5,-114.5,x,x,x
CCCCNC(=S)N(CCN(CC)CC)Cc1cc2cc3c(cc2[nH]c1=O)OCO3,8.8*,2.6,23.7,0.9,-0.3,-3.7,16.2*,4.8,8.1
O=C(COc1cccc(-n2cnnn2)c1)Nc1ccccc1,11.1*,-3.9,1.7,0.5,-4.4,1.6,18.8*,8.9,17.1*
COc1ccc(NC(=O)CC2C(=O)N(c3ccc(OC)cc3)C(=O)N2CCc2cccs2)cc1 (stereo not drawn),10.9*,8.4,13.9,0.8,-0.6,-1.6,20.5*,0.3,15.0
O=C(CCN1C(=O)/C(=C\c2cccs2)SC1=S)Nc1ccc(C(=O)O)cc1,0.5,-4.0,13.2,1.6,-3.4,-10.3,x,x,x
CCCCNC(=S)N(CCN(CC)CC)Cc1cc2cc3c(cc2[nH]c1=O)OCCO3,1.6,2.6,-5.1,0.0,8.2,1.6,x,x,x
O=C(CN1C(=O)CCC1=O)Nc1nc(-c2cccs2)cs1,-0.6,3.4,3.9,0.3,10.2,3.3,x,x,x
COc1ccc(OC)c(Nc2nc(C3CC3)nc3c2nnn3Cc2ccccc2)c1,-0.1,-6.5,-48.2,-0.1,-1.8,3.1,x,x,x
Cc1ccccc1-n1cc(-c2ccc(Br)cc2)nc1SCC(N)=O,28.6*,-5.9,-21.4,-0.4,1.8,2.5,39.1*,6.5,23.2*
CCOC(=O)c1c(N)n(CCOC(=O)c2cccs2)c2nc3ccccc3nc12,7.3*,8.0,-10.1,-0.9,4.1,-1.6,5.7*,5.9,2.0
